Results as given in ChEMBL document CHEMBL4007449, “Novel multi-substituted benzyl acridone derivatives as survivin inhibitors for hepatocellular carcinoma treatment” (Eur J Med Chem, 2017).
Activity calls are given as the source filed them. The calls are words filed in the database; no cut-off is given here.

Key:
[1] = Selectivity index, ratio of IC50 for human QGY7701 cells to IC50 for human HepG2 cells; format: functional
Summary of the method: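 Ratio built from MTT IC50 values: QGY-7701 and HepG2 cells in DMEM/10% FBS, seeded at 6 × 10^3 cells/well, attached 12 h, treated 48 h at final 0.1–50 µM, MTT 4 h, DMSO solubilisation, absorbance at 490 nm.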

[2] = test system: HepG2; assay: Antiproliferative activity against human HepG2 cells after 48 hrs by MTT assay; format: functional, cell-based; conditions: HepG2, 48 h
Summary of the method: (§1)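 Cells grown in DMEM with 10% FBS at 37 °C, 5% CO2; seeded at 6 × 10^3 cells/well, allowed to attach 12 h, then exposed to compound at final 50, 25, 10, 1 and 0.1 µM for 48 h. MTT (5 mg/mL) added for 4 h, formazan dissolved in DMSO, absorbance read at 490 nm; IC50 taken from the resulting curve.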

[3] = test system: MCF7; assay: Antiproliferative activity against human MCF7 cells after 48 hrs by MTT assay; format: functional, cell-based; conditions: MCF7, 48 h; summary of the method: as §1
[4] = Antiproliferative activity against human QGY7701 cells after 48 hrs by MTT assay; format: cell-based; conditions: QGY7701, 48 h; summary of the method: as §1
[5] = molecular target: T1, DNA topoisomerase 1 (Homo sapiens) (UniProt P11387); assay: Inhibition of recombinant human topoisomerase-1-mediated relaxation of pBR322 DNA substrate after 30 mins agarose gel electrophoresis method
T1 sequence (whole entry): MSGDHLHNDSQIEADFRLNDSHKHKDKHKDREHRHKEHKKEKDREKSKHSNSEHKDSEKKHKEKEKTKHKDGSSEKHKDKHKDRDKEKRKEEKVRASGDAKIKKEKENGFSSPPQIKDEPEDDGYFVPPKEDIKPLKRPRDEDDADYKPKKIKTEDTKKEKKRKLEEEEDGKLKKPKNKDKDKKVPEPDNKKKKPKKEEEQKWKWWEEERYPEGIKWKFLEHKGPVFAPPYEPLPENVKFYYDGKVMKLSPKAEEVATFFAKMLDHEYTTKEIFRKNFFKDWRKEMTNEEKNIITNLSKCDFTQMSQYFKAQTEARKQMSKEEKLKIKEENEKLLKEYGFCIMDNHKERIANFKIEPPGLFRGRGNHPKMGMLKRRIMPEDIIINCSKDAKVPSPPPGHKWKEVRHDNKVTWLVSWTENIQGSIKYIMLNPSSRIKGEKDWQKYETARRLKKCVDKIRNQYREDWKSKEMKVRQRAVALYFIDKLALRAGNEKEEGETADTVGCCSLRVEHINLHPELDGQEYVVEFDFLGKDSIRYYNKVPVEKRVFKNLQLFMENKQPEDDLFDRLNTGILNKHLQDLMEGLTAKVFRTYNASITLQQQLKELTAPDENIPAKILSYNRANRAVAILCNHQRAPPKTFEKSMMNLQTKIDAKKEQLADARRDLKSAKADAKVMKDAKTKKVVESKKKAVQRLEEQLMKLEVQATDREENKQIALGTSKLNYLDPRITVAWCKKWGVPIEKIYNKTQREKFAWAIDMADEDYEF

[6] = species on record: Bos taurus; assay: Binding affinity to calf thymus DNA at 40 uM after 5 mins by UV absorbance spectrophotometric method; conditions: in the assay text read “fluorescence spectroscopic method” for “UV absorbance spectrophotometric method”
Summary of the method: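 Fluorescence emission titration on a spectrofluorometer in 5 mM Tris, 50 mM NaCl, pH 7.2. Compound fixed at 40 µM final; ct DNA added at 0, 8, 16, 24, 32, 40, 60, 80 and 120 µM final. DNA concentration set by UV using ε260 = 6600 M-1 cm-1. Excitation 280 nm; 5 min incubation before reading.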

[7] = test system: HepG2; assay: Upregulation of cleaved caspase-7 expression in human HepG2 cells at 10 uM after 24 hrs by Western blot method; format: functional, cell-based
Summary of the method: (§2)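 HepG2 cells in 6 cm dishes exposed to a range of concentrations (1–10 µM) for 24 h. Lysate protein measured by BCA, run on 12% SDS-PAGE and transferred to PVDF. Membrane blocked in 5% milk for 1 h, primary antibody overnight at 4 °C, bands imaged after antibody hybridisation.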

[8] = species on record: Homo sapiens; assay: Inhibition of recombinant human topoisomerase-2-mediated decatenation at 50 uM using kinetoplast DNA as substrate after 30 mins agarose gel electrophoresis method relative to control
Summary of the method: (§3)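 Human Topo II decatenation run by a contract laboratory. Compound or 50% DMSO combined with reaction mix and diluted enzyme, incubated 35 ± 2 °C for 30 min, then stop buffer added. Products separated on 1% agarose, stained 10 min with 2.3 µg/ml ethidium bromide, destained 20 min, bands quantified densitometrically. Doxorubicin at 1 and 10 µM as positive controls, no-compound negative control; run in duplicate.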

[9] = test system: HepG2; assay: Downregulation of survivin expression in human HepG2 cells after 24 hrs by Western blot method; format: functional, cell-based; summary of the method: as §2
[10] = molecular target: Baculoviral IAP repeat-containing protein 5 (Homo sapiens) (UniProt O15392); assay: Binding affinity to survivin (unknown origin) after 20 mins by spectrofluorimetric titration method
Summary of the method: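 Intrinsic fluorescence titration of purified survivin (0.3 µM) in 10 mM PBS, pH 7.4, at 37 °C. Compound added to final 0–1.6 µM; 20 min incubation before recording emission spectra with excitation at 280 nm. Spectra compared with and without survivin.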

[11] = test system: HepG2; assay: Upregulation of cleaved PARP expression in human HepG2 cells up to 10 uM after 24 hrs by Western blot method; format: functional, cell-based; summary of the method: as §2
[12] = test system: HepG2; assay: Downregulation of Bcl2 expression in human HepG2 cells at 10 uM after 24 hrs by Western blot method; format: functional, cell-based; summary of the method: as §2
[13] = species on record: Homo sapiens; assay: Inhibition of recombinant human topoisomerase-2-mediated decatenation at 10 uM using kinetoplast DNA as substrate after 30 mins agarose gel electrophoresis method relative to control; summary of the method: as §3
[14] = molecular target: Baculoviral IAP repeat-containing protein 5 (Homo sapiens) (UniProt O15392); assay: Binding affinity to survivin (unknown origin) up to 1.8 uM after 20 mins by spectrofluorimetric titration method
[15] = test system: HepG2; assay: Antitumor activity against human HepG2 cells ectopically xenografted in nude mouse assessed as tumor growth inhibition at 3 mg/kg, ip administered once in 2 days measured after 30 days relative to control; format: functional; conditions: read-out: TGI
Summary of the method: (§4)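 HepG2 cells implanted subcutaneously in the flanks of nude mice, randomised into groups of 5: blank, 5-FU (25 mg/kg) and test compound hydrochloride at 0.33 or 3 mg/kg, given i.p. once every 2 days. Tumour volume and body weight recorded every 2 days. Mice euthanised on day 30; tumours, liver and spleen weighed and organ indices calculated; tumour growth inhibition derived.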

[16] = test system: Mus musculus; assay: Toxicity in nude mouse ectopically xenografted with human HepG2 cells assessed as spleen weight index at 0.33 mg/kg, ip administered once in 2 days measured after 30 days (reference value: 0.002 to 0.0106); format: organism-based; conditions: in vivo, 720 h; summary of the method: as §4
[17] = test system: Mus musculus; assay: Toxicity in nude mouse ectopically xenografted with human HepG2 cells assessed as effect on normal growth at 0.33 to 3 mg/kg, ip administered once in 2 days measured up to 30 days post dose; format: organism-based; conditions: in vivo; summary of the method: as §4
[18] = test system: Mus musculus; assay: Toxicity in ip dosed nude mouse ectopically xenografted with human HepG2 cells assessed as increase in spleen weight administered once in 2 days measured after 30 days; format: organism-based; conditions: in vivo, 720 h; summary of the method: as §4
[19] = test system: Mus musculus; assay: Toxicity in nude mouse ectopically xenografted with human HepG2 cells assessed as body weight loss at 0.33 to 3 mg/kg, ip administered once in 2 days measured up to 30 days post dose; format: organism-based; conditions: in vivo; summary of the method: as §4
[20] = test system: Mus musculus; assay: Toxicity in nude mouse ectopically xenografted with human HepG2 cells assessed as liver weight at 3 mg/kg, ip administered once in 2 days measured after 30 days (reference value: 0.069 to 0.434 g); format: organism-based; conditions: in vivo, 720 h; summary of the method: as §4
[21] = test system: Mus musculus; assay: Toxicity in nude mouse ectopically xenografted with human HepG2 cells assessed as liver weight at 0.33 mg/kg, ip administered once in 2 days measured after 30 days (reference value: 0.069 to 0.434 g); format: organism-based; conditions: in vivo, 720 h; summary of the method: as §4
[22] = test system: Mus musculus; assay: Toxicity in nude mouse ectopically xenografted with human HepG2 cells assessed as effect on normal behavior at 0.33 to 3 mg/kg, ip administered once in 2 days measured up to 30 days post dose; format: organism-based; conditions: in vivo; summary of the method: as §4
[23] = test system: Mus musculus; assay: Toxicity in nude mouse ectopically xenografted with human HepG2 cells assessed as spleen weight at 3 mg/kg, ip administered once in 2 days measured after 30 days (reference value: 0.071 to 0.248 g); format: organism-based; conditions: in vivo, 720 h; summary of the method: as §4
[24] = test system: Mus musculus; assay: Toxicity in nude mouse ectopically xenografted with human HepG2 cells assessed as liver weight index at 3 mg/kg, ip administered once in 2 days measured after 30 days (reference value: 0.0009 to 0.0187); format: organism-based; conditions: in vivo, 720 h; summary of the method: as §4
[25] = test system: Mus musculus; assay: Toxicity in nude mouse ectopically xenografted with human HepG2 cells assessed as spleen weight at 0.33 mg/kg, ip administered once in 2 days measured after 30 days (reference value: 0.071 to 0.248 g); format: organism-based; conditions: in vivo, 720 h; summary of the method: as §4
[26] = test system: Mus musculus; assay: Toxicity in nude mouse ectopically xenografted with human HepG2 cells assessed as spleen weight index at 3 mg/kg, ip administered once in 2 days measured after 30 days (reference value: 0.002 to 0.0106); format: organism-based; conditions: in vivo, 720 h; summary of the method: as §4
[27] = test system: Mus musculus; assay: Toxicity in nude mouse ectopically xenografted with human HepG2 cells assessed as liver weight index at 0.33 mg/kg, ip administered once in 2 days measured after 30 days (reference value: 0.0009 to 0.0187); format: organism-based; conditions: in vivo, 720 h; summary of the method: as §4
[28] = test system: Mus musculus; assay: Toxicity in nude mouse ectopically xenografted with human HepG2 cells assessed as liver weight at 25 mg/kg, ip administered once in 2 days measured after 30 days (reference value: 0.069 to 0.434 g); format: organism-based; conditions: in vivo, 720 h
[29] = test system: Mus musculus; assay: Toxicity in nude mouse ectopically xenografted with human HepG2 cells assessed as spleen weight at 25 mg/kg, ip administered once in 2 days measured after 30 days (reference value: 0.071 to 0.248 g); format: organism-based; conditions: in vivo, 720 h
[30] = test system: Mus musculus; assay: Toxicity in nude mouse ectopically xenografted with human HepG2 cells assessed as spleen weight index at 25 mg/kg, ip administered once in 2 days measured after 30 days (reference value: 0.002 to 0.0106); format: organism-based; conditions: in vivo, 720 h
[31] = test system: Mus musculus; assay: Toxicity in nude mouse ectopically xenografted with human HepG2 cells assessed as liver weight index at 25 mg/kg, ip administered once in 2 days measured after 30 days (reference value: 0.0009 to 0.0187); format: organism-based; conditions: in vivo, 720 h
[32] = test system: HepG2; assay: Antitumor activity against human HepG2 cells ectopically xenografted in nude mouse assessed as tumor growth inhibition at 25 mg/kg, ip administered once in 2 days measured after 30 days relative to control; format: functional; conditions: read-out: TGI
[33] = test system: Mus musculus; assay: Toxicity in nude mouse ectopically xenografted with human HepG2 cells assessed as body weight loss at 25 mg/kg, ip administered once in 2 days measured after 10 days relative to control; format: organism-based; conditions: in vivo, 240 h

Chain of Baculoviral IAP repeat-containing protein 5 (Homo sapiens) (O15392 whole entry): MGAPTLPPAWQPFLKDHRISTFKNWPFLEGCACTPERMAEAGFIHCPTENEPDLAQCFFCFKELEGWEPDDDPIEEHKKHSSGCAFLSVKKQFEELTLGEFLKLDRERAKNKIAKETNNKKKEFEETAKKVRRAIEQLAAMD

COc1ccc(CNc2ccc(C(=O)NCCCN(C)C)c3[nH]c4c([N+](=O)[O-])cccc4c(=O)c23)cc1 [listing 1 of 2 here]
Ratio IC50 [1]: 11
IC50 [2]: 3.56 µM
IC50 [3]: 4.4 µM
IC50 [4]: 40.7 µM

COc1ccc(CNc2ccc(C(=O)NCCCN(C)C)c3[nH]c4c([N+](=O)[O-])cccc4c(=O)c23)cc1 [listing 2 of 2 here]
inhibition [5]: inactive
Activity [6]: inactive
Activity [7]: Active
inhibition [8]: 10.9%
Activity [9]: Dose-dependent effect
Activity [10]: Dose-dependent effect
Activity [11]: Active
Activity [12]: Active

COc1cccc2c1C(=O)c1c(O)c3c(c(O)c1C2=O)C[C@@](O)(C(=O)CO)C[C@@H]3O[C@H]1C[C@H](N)[C@H](O)[C@H](C)O1
inhibition [13]: 74.4%

COc1ccc(CNc2ccc(C(=O)NCCN(C)C)c3[nH]c4c(C)cccc4c(=O)c23)cc1
IC50 [2]: 2.11 µM
IC50 [3]: 6.84 µM
IC50 [4]: 6.91 µM

COCCN1C(C)=[N+](Cc2cnccn2)C2Cc3ccccc3CC21 (stereo not drawn)
IC50 [2]: 15.3 µM
IC50 [3]: 4.13 µM
Activity [14]: inactive

COc1ccc(CNc2ccc(C(=O)NCCCN(C)C)c3[nH]c4c([N+](=O)[O-])cccc4c(=O)c23)cc1.Cl
inhibition in vivo at 3 mg/kg [15]: 54%
Activity index [16]: 0.0016 to 0.0113
Activity [17]: Non-Toxic
Activity [18]: Dose-dependent effect
Activity [19]: Non-Toxic
Activity [20]: 0.032 to 0.421 g
Activity [21]: 0.04 to 0.441 g
Activity [22]: Non-Toxic
Activity [23]: 0.084 to 0.344 g
Activity index [24]: 0.0025 to 0.0198
Activity [25]: 0.044 to 0.231 g
Activity index [26]: 0.0042 to 0.0162
Activity index [27]: 0.0016 to 0.0217

O=c1[nH]cc(F)c(=O)[nH]1 [FLUOROURACIL]
Activity [28]: 0.062 to 0.419 g
Activity [29]: 0.091 to 0.26 g
Activity index [30]: 0.005 to 0.0144
Activity index [31]: 0.0034 to 0.0231
inhibition in vivo at 25 mg/kg [32]: 64%
Activity [33]: 30%
